Results from different studies.
Cell line: T47D
Read-out: cell growth or viability

COC(=O)c1cc(C(C)=NNc2nc(-c3ccc(C)cc3)cs2)ccc1O — IC50 (MTT; 96 h): 24.1 µM
COc1cccc2c1C(=O)c1c(O)c3c(c(O)c1C2=O)C[C@@](O)(C(=O)CO)C[C@@H]3O[C@H]1C[C@H](N)[C@H](O)[C@H](C)O1 — IC50 (MTT; 75 h): 0.27 µM
CN(C)c1cccc2c(S(=O)(=O)NCCCCN=C=S)cccc12 — IC50 (MTT; 24 h): 21.1 µM
Cc1nc(NC(=O)N2CCC[C@H]2C(N)=O)sc1-c1ccnc(C(C)(C)C(F)(F)F)c1 — EC50 (ATP luminescence; 5 days): 0.444 µM
N#CSCCCCOc1ccc2c(-c3ccccc3)cc(=O)oc2c1 — GI50 (SRB): 34 µM
COC(=O)c1cc(C(C)=NNc2nc(-c3ccc4c(c3)OCCCO4)cs2)ccc1O — IC50 (MTT; 96 h): 21.2 µM
C=C[C@]1(C)C=C2CC[C@H]3C(C)(C)CCC[C@]3(C)[C@H]2CC1 — IC50 (MTT; 75 h): 159 µM
Cc1c(Cl)c(=O)oc2cc(OCCCCSC#N)ccc12 — GI50 (SRB): 24 µM
CS(=O)(=O)NCCCCN=C=S — IC50 (MTT; 24 h): 26.9 µM
C[C@H](Nc1ccc2c(c1)OCCn1cc(N3C(=O)OC[C@H]3C(F)F)nc1-2)C(N)=O — EC50 (ATP luminescence; 5 days): 0.0312 µM
COc1cccc2c1C(=O)c1c(O)c3c(c(O)c1C2=O)C[C@@](O)(C(=O)CO)C[C@@H]3O[C@H]1C[C@H](N)[C@H](O)[C@H](C)O1 — IC50 (MTT; 24 h): 75.9 µM
